Assays:
K562 = assay: Cytotoxicity against human K562 cells by MTT assay; format: functional; conditions: read-out: ED50 (the source's name)
How it was run: (§1)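 In vitro growth inhibition of A549 (human lung adenocarcinoma) and K562 (human […] leukemia) tumour cells. Potency is reported as ED50, the 50% effective dose of clonal inhibition, in µg/mL.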

A549 = assay: Cytotoxicity against human A549 cells by MTT assay; format: functional; conditions: read-out: ED50 (the source's name); how it was run: as §1

| SMILES | EC50 (K562) | EC50 (A549) |
| --- | --- | --- |
| COC(=O)C[C@H]1C(C)(C)[C@H](OC(C)=O)[C@H](OC(C)=O)[C@@H]2O[C@]34CC(=O)O[C@@H](c5ccoc5)[C@]3(C)[C@@H](OC(C)=O)[C@@H](C(=O)[C@@H]4C)[C@@]21C [CIPADESIN A] | > 5 µg/mL | > 5 µg/mL |
| C=C1[C@@H]2C[C@@]3(C)[C@H](c4ccoc4)OC(=O)C[C@]13O[C@H]1C[C@@H](OC(C)=O)C(C)(C)[C@H](CC(=O)OC)[C@@]1(C)C2=O [CIPATRIJUGIN A] | > 5 µg/mL | > 5 µg/mL |
| C=C1[C@]2(O)C[C@@]3(C)[C@H](c4ccoc4)OC(=O)C[C@]13O[C@H]1C[C@@H](OC(C)=O)C(C)(C)[C@H](CC(=O)OC)[C@@]1(C)C2=O [CIPATRIJUGIN B] | > 5 µg/mL | > 5 µg/mL |
| C=C1[C@]2(OC(C)=O)C[C@@]3(C)[C@H](c4ccoc4)OC(=O)C[C@]13O[C@H]1C[C@@H](OC(C)=O)C(C)(C)[C@H](CC(=O)OC)[C@@]1(C)C2=O [CIPATRIJUGIN C] | > 5 µg/mL | > 5 µg/mL |
| C=C1[C@H]2C(=O)[C@@]3(C)[C@H](C[C@@H](OC(C)=O)C(C)(C)[C@@H]3CC(=O)OC)O[C@@]13CC(=O)O[C@@H](c1ccoc1)[C@]3(C)[C@H]2OC(C)=O [CIPATRIJUGIN D] | > 5 µg/mL | > 5 µg/mL |
| COc1cccc2c1C(=O)c1c(O)c3c(c(O)c1C2=O)C[C@@](O)(C(=O)CO)C[C@@H]3O[C@H]1C[C@H](N)[C@H](O)[C@H](C)O1 [DOXORUBICIN] | 0.0595 µM | 0.0595 µM |
